Experimental findings from ChEMBL document CHEMBL3108741 (J Med Chem, 2014) are described below.

Data set [1] has as its system Mus musculus. Briefly: Anesthetic effect in mouse assessed as recovery of righting reflex at 1 to 8 mg/kg, iv. The data set is classed as functional. The following applies: dose mg/kg 1-8. In a few lines:
(§1)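 Mice, tail vein injection; compound in 22.5% aqueous 2-(hydroxypropyl)-β-cyclodextrin, lower doses by serial dilution of the 8 mg/kg stock with 0.9% saline. Anesthesia scored as loss of righting reflex; duration of LRR recorded at each dose.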

Data set [2] has as its system Mus musculus. Briefly: Anesthetic effect in mouse assessed as recovery of righting reflex at 8 to 16 mg/kg, iv. The data set is classed as functional. The following applies: dose mg/kg 8-16. In a few lines: (§2)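 Mice were given intravenous tail-vein injections at 8 and 16 mg/kg. The compound was in 22.5% aqueous 2-(hydroxypropyl)-β-cyclodextrin. Anesthesia was defined as loss of righting reflex, and onset, duration and recovery of the reflex were followed.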

The test system of data set [3] is Mus musculus. Briefly: Anesthetic effect in mouse assessed as onset of loss of righting reflex at 1 to 8 mg/kg, iv. The data set is classed as functional. The following applies: dose mg/kg 1-8. In a few lines:
(§3)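 Tail-vein injection in mice, with anesthesia read as loss of righting reflex (LRR): duration, onset and recovery scored. Compounds were dissolved in 22.5% aqueous 2-(hydroxypropyl)-β-cyclodextrin. Lower doses came from serial dilution of the 8 mg/kg solution with 0.9% saline. Doses tested were 1, 2, 4 and 8 mg/kg.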

The subject of data set [4] is Mus musculus. Briefly: Anesthetic effect in mouse assessed as onset of loss of righting reflex at 8 to 16 mg/kg, iv. The format is functional. Conditions: dose mg/kg 8-16. An outline of the steps: as §2
Data set [5] can be described thus: Lipophilicity, log P of the compound. The format is physicochemical. Conditions: octanol/water.
In data set [6] the test system is Mus musculus. Briefly: Anesthetic effect in mouse assessed as duration of loss of righting reflex at 16 mg/kg, iv. The format is functional. An outline of the steps:
as §1

In data set [7] the test system is Mus musculus. Briefly: Anesthetic effect in mouse assessed as duration of loss of righting reflex at 8 mg/kg, iv. The data set is classed as functional. In a few lines: as §3
The test system of data set [8] is Xenopus laevis. Briefly: Anesthetic effect on prelimb-bud stage Xenopus laevis tadpole assessed as loss of swimming reflex after 3 hrs. The format is functional, organism-based.
In data set [9] the test system is Xenopus laevis. Briefly: Anesthetic effect on prelimb-bud stage Xenopus laevis tadpole assessed as loss of righting reflex after 3 hrs. The data set is classed as functional, organism-based.
Data set [10] deals with HEK293. Briefly: Positive allosteric modulation of wild type rat alpha1beta2gamma2L GABAA receptor expressed in HEK293 cells assessed as longest-lived intracluster closed time at 20 uM by […] relative to control. The data set is classed as cell-based. Background: In two-electrode clamp one electrode senses voltage and the other passes current.

The subject of data set [11] is HEK293. Briefly: Positive allosteric modulation of wild type rat alpha1beta2gamma2L GABAA receptor expressed in HEK293 cells assessed as longest-lived intracluster open time at 20 uM by […] relative to control. The data set is classed as cell-based.
The subject of data set [12] is HEK293. Briefly: Positive allosteric modulation of wild type rat alpha1beta2gamma2L GABAA receptor expressed in HEK293 cells assessed as OT long at 20 uM by […]. The format is cell-based. In a few lines:
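Single-channel recording of rat wild-type α1β2γ2L GABAA receptors. Receptors were activated by 50 μM GABA with or without 20 μM compound, in 4-7 patches. Intracluster open-time histograms were fitted to sums of two or three exponentials, and the long open-time component was taken from the fit.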

The test system of data set [13] is HEK293. Briefly: Positive allosteric modulation of rat alpha1W245Lbeta2gamma2L GABAA receptor mutant expressed in HEK293 cells assessed as potentiation of GABA-induced chloride current elicitation at 20 uM by […] relative to control. The data set is classed as cell-based. An outline of the steps: (§4)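 HEK 293 cells expressing wild-type or α1 mutant receptors, whole-cell recording. Peak currents elicited by GABA at 5 μM for wild type or 10 μM for mutants (11–17% of maximal), with or without 20 μM compound. Mean ± S.D., 4–7 cells per receptor–compound combination.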

The test system of data set [14] is HEK293. Briefly: Positive allosteric modulation of rat alpha1S240Lbeta2gamma2L GABAA receptor mutant expressed in HEK293 cells assessed as potentiation of GABA-induced chloride current elicitation at 20 uM by […] relative to control. The format is cell-based. In a few lines: as §4
The subject of data set [15] is HEK293. Briefly: Positive allosteric modulation of rat alpha1Q241Lbeta2gamma2L GABAA receptor mutant expressed in HEK293 cells assessed as potentiation of GABA-induced chloride current elicitation at 20 uM by […] relative to control. The format is cell-based. In a few lines: as §4
Data set [16] deals with HEK293. Briefly: Positive allosteric modulation of wild type rat alpha1beta2gamma2L GABAA receptor expressed in HEK293 cells assessed as potentiation of GABA-induced chloride current elicitation at 20 uM by […] relative to control. The format is cell-based. In a few lines: as §4
For data set [17], the species on record is Rattus norvegicus. Briefly: Positive allosteric modulation of rat alpha1beta2gamma2L GABAA receptor expressed in Xenopus laevis oocytes assessed as potentiation of GABA-induced chloride current elicitation by two-electrode voltage clamp technique relative to control. The format is cell-based.
Data set [18] is filed under the species Rattus norvegicus. Briefly: […] of rat alpha1beta2gamma2L GABAA receptor expressed in Xenopus laevis oocytes assessed as chloride current elicitation at 10 uM by two-electrode voltage clamp technique relative to GABA. The format is cell-based. An outline of the steps: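 Rat α1β2γ2L GABAA receptors expressed in Xenopus oocytes, at least four oocytes. Direct current gated by 10 μM compound without GABA, expressed as the ratio of compound-only current to current evoked by 2 μM GABA; mean ± SEM.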

The species entered for data set [19] is Rattus norvegicus. Briefly: Positive allosteric modulation of rat alpha1beta2gamma2L GABAA receptor expressed in Xenopus laevis oocytes assessed as potentiation of GABA-induced chloride current elicitation at 10 uM by two-electrode voltage clamp technique relative to control. The format is cell-based.
Data set [20] is filed under the species Rattus norvegicus. Briefly: Positive allosteric modulation of rat alpha1beta2gamma2L GABAA receptor expressed in Xenopus laevis oocytes assessed as potentiation of GABA-induced chloride current elicitation at 1 uM by two-electrode voltage clamp technique relative to control. The data set is classed as cell-based.
The species named for data set [21] is Rattus norvegicus. Briefly: Positive allosteric modulation of rat alpha1beta2gamma2L GABAA receptor expressed in Xenopus laevis oocytes assessed as potentiation of GABA-induced chloride current elicitation at 0.1 uM by two-electrode voltage clamp technique relative to control. The data set is classed as cell-based.
A short description of data set [22]: Displacement of [35S]TBPS from rat picrotoxin binding site of GABAA receptor after 2 hrs by scintillation counting analysis. An outline of the steps:
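[35S]TBPS binding inhibition; duplicate experiments each run in triplicate, mean ± SEM. Highest concentration tested 30 μM; IC50 from fitted binding curve, with maximal displacement noted where inhibition was partial.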
In general terms: Loss of bound radioactivity is the signal in a displacement assay; it reports binding, not function.

Data set [23] deals with Mus musculus. Briefly: Anesthetic effect in mouse assessed as duration of loss of righting reflex at 4 mg/kg, iv. The data set is classed as functional. In a few lines:
as §3

In data set [24] the test system is Mus musculus. Briefly: Anesthetic effect in mouse assessed as duration of loss of righting reflex at 2 mg/kg, iv. The data set is classed as functional. In a few lines: as §3
The test system of data set [25] is Mus musculus. Briefly: Anesthetic effect in mouse assessed as duration of loss of righting reflex at 1 mg/kg, iv. Also on record: dose 1 mg/kg. The format is functional, organism-based. In a few lines:
as §3

Each structure is given as a SMILES string. Active and inactive are the calls of the source.

`C[C@@]12CC[C@H]3[C@@H](CC[C@@H]4C[C@@H](O)CC[C@]43C)[C@@H]1CC(=O)C2`: the Time in data set [1] was 1 min; in data set [2], 1 min; in [3] it was less than 30 s; in data set [4] it was less than 30 s; in data set [6] it was 7 min; in [7] it was 3 min. The logP in data set [5] stood at 3.71. The results for the 50% effective concentration (EC50) in data set [8] and in data set [9] were 1730 nM and 550 nM, respectively. Moreover, the Ratio in data set [10] stood at 0.05; in data set [11] it was 0.57; in data set [13], 1; in data set [14] it was 7.6; in [15], 1.3; in [16] it was 7.8. The Ratio in [18] is 0.15; in [19], 34.7; in [20], 7.72; in data set [21], 1.42. Moreover, in data set [12], the TIME worked out at 12.4 ms. The Activity result in data set [17] was “Dose-dependent effect”. The same molecule had an IC50 in data set [22] of 81 nM.
As for `CO[C@H]1[C@H]2CC[C@H]3[C@@H]4CC(=O)C[C@]4(C)CC[C@@H]3[C@]2(C)CC[C@@H]1O`, the Time is on record as 1 min in data set [1]; 1 min in data set [2]; less than 30 s in data set [3]; less than 30 s in [4]; 5 min in data set [23]; 1 min in [24]. Further, the Time in data set [7] is recorded as 9 min. In data set [5], the logP turned out to be 3.19. The outcome in [25] was inactive. Also, the EC50 in [8] stood at 1730 nM; in data set [9] it was 340 nM. The Ratio was determined as 0.06 in data set [10]; 0.53 in data set [11]; 0.9 in [13]; 9.4 in [14]; 1.3 in data set [15]; 9.2 in [16]. Besides, the Ratio stood at 0.08 in data set [18], 16 in data set [19], 6.48 in [20] and 1.41 in data set [21]. Moreover, the TIME in [12] stood at 17.7 ms. Also, the Activity result in data set [17] was “Dose-dependent effect”. Also, in data set [22], the IC50 stood at 83 nM.

One may read the logP as a log measure of how a compound divides between an organic and an aqueous phase. As a reminder, the EC50 is the concentration at which the effect is half-maximal. A word on the IC50: it is the concentration at which inhibition is half-maximal. Read a low IC50 as inhibition by little substance.
